Hits are enriched below; roughly 2.4% of the tested compounds scored in any of these assays.
PGC1a acetyl inh: inhibitors of PGC1a acetylation signal, primary screen, cell-based, U2OS, AlphaScreen, inhibitor mode; 350,000 compounds, 0.17% hits; AID 651687, 2012; AlphaScreen anti-acetyl-lysine; with virally co-expressed GCN5 acetyltransferase; inhibition, % at 15.6 µM;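 active = every replicate shows inhibition of at least 40%; inconclusive = mean inhibition at least 40% but some replicate below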;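 note: 0% = neutral control wells and 100% = positive control wells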
S100A4 inh HTS: inhibitors of S100A4-myosin IIA peptide binding, primary screen, biochemical, fluorescence polarization, TAMRA-MyoIIA peptide; Protein S100-A4 (Homo sapiens), P26447; inhibition, % at 10.7 µM; 360,000 compounds, 0.14% hits;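 active = mean inhibition of at least 70% across replicates, with every replicate also reaching that level; inconclusive = mean inhibition reaches 70% but some replicates fall short; inactive = mean inhibition below 70%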
Target sequence (P26447 whole entry, looked up): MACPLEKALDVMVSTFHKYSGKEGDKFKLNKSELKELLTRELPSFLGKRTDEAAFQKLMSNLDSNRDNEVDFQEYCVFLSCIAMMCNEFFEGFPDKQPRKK
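Assay system: human S100A4 monomer with TAMRA-labelled myosin IIA peptide / Buffer or medium: Calcium-containing HEPES buffer, pH 7.2 / Reagent: TAMRA-labelled myosin IIA heavy-chain peptide probe, 5 nM / Compound: one dose per compound / Timing: polarization read 5 min after assay mix addition, stable 5–60 min / Benchmarks: neutral control DMSO, positive control TFP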
Casp6 inh: human caspase-6 inhibitors, primary screen, biochemical, VEID-R110 fluorescence, single point, set 2; 350,000 compounds, 0.53% hits; AID 686996, 2013; purified caspase-6, Z-VEID-R110 cleavage fluorescence; P55212; inhibition, % at 12.5 µM;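 active = mean inhibition across replicates at least about 35%, with every replicate also reaching that limit, limit read from the data; inconclusive = only one of the two criteria met; inactive = neither criterion met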;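 note: 0% = median of neutral control wells and 100% = no fluorescence left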
Target sequence (P55212 24-179 limits assumed): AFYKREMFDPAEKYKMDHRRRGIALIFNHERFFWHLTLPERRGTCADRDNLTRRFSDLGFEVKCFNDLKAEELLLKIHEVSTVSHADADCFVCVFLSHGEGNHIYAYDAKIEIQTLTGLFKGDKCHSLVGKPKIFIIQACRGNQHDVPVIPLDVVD
Target sequence (P55212 194-293 limits assumed): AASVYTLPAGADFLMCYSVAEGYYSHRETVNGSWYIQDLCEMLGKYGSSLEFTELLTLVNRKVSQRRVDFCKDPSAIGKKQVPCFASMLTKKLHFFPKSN
ARNT-TACC3 inh: disruptors of ARNT/TACC3 protein interaction, primary screen, biochemical, AlphaScreen, single concentration | AlphaScreen His-ARNT PAS-B/GST-TACC3 binding, luminescence; TACC3 fragment carries E629A point mutation | Transforming acidic coiled-coil-containing protein 3 (Homo sapiens), Q9Y6A5 | AID 623870, 2012 | inhibition, % at 9.99 µM | 390,000 compounds, 0.66% hits;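 active = mean inhibition of replicates at least 50% and at least half of replicates each reaching 50%; inconclusive = half or more replicates reach 50% but mean below 50%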;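 note: 0% = complete ARNT plus TACC3 wells and 100% = ARNT alone without TACC3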
ERAP1 HTS inh: human ERAP1 aminopeptidase inhibitors, primary screen, biochemical, single point, plate reader; recombinant ERAP1, Leu-AMC fluorescence, 60 min; AID 652197, 2013; 340,000 compounds, 0.15% hits; inhibition, % at 10.7 µM; Endoplasmic reticulum aminopeptidase 1 (Homo sapiens), Q9NZ08;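 active = mean replicate inhibition of at least 30%, or all replicates individually reaching that 30% level; inactive = mean below 30% and not every replicate reaching it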;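 note: 0% = neutral control wells and 100% = L-leucinethiol positive control wells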
rRNA inh HTS: reduced GFP signal of wild-type E. coli, primary screen, bacterial rRNA inhibitor project, GFP/RFP fluorescence, OD600, single point. E. coli WT GFP vs humanized-ribosome RFP mutants, 24 h; hits give low values; DMSO median 0, no signal -100. GFP signal change (wild-type ribosome), % (concentration not given with the values). 350,000 compounds, 1.6% hits;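 active = significant combined selectivity score with lowered wild-type GFP, culture density cut under 30%, mutant RFP and density less affected; inactive = any of these conditions unmet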
* marks the source's active call; other numbers are inactive results; u = inconclusive; x = no result shown; ! = a repeat was not active.

SMILES	PGC1a acetyl inh	S100A4 inh HTS	Casp6 inh	ARNT-TACC3 inh	ERAP1 HTS inh	rRNA inh HTS
COc1ccc2c3c(n(C)c2c1)[C@@H](CO)N(C(=O)c1ccncc1)CC31CN(S(C)(=O)=O)C1	3	x	x	x	x	0
CO[C@H]1CC[C@@H]2CCN(C)C(=O)[C@H](C)[C@@H](OC)CN(C)C(=O)c3cc(C#N)ccc3OC[C@H]1O2	14	47	-2	-1	-1	1
Cc1ccc(/C=C2\SC(=S)N(CCCC(=O)N3CCOCC3)C2=O)cc1	x	-2	3	9	2	-26*
O=C(CCl)N(c1ccc(Cl)cc1)c1c[nH]c2ccccc12	-13	-6	8	1	8	-23*
O=C(COc1ccc(Br)cc1)N/N=C1/SCC(=O)N1Cc1ccco1	x	-3	3	x	3	-23*
COCCNC(=S)Nc1cc(OC)c(OC)cc1C#N	x	5	2	50*	6	19
CC(C)NC(=O)Nc1cccc2c1O[C@H](CN(C)S(=O)(=O)c1cccs1)[C@H](C)CN([C@H](C)CO)C2=O	8	x	x	x	x	0
Cc1noc(C)c1NC(=O)Nc1ccc2c(c1)C(=O)N(C)[C@@H]1CC[C@@H](CC(=O)NCc3ccc(Cl)cc3)O[C@@H]1CO2	x	-2	2	-4	-3	-1
Cc1noc(C)c1NC(=O)N(C)C[C@@H]1OCCCC[C@H](C)Oc2ccc(NC(=O)Nc3ccc4c(c3)OCO4)cc2C(=O)N([C@H](C)CO)C[C@@H]1C	10	3	-2	-7	-3	2
O=C(NNC(=O)C1CCCCC1)c1ccc(Br)cc1	x	0	-3	-4	3	-24*
CCCCCCCCCCCCCCCC[N+](C)(C)Cc1ccc(F)cc1	x	-12	-196	5	96*	-61
CCn1c(-c2sc(-c3ccccc3)nc2C)n[nH]c1=S	x	6	2	5	20	-30*
O=C(Nc1cccc(Cl)c1)Nc1nc(-c2ccccc2)cs1	4	1	4	-1	6	-34
CC(=O)Nc1ccc(-c2csc(NCc3ccccc3)n2)cc1	x	-2	-1	-1	-2	2
COc1ccccc1-c1ccc(SCc2ccccc2F)nn1	-9	1	0	-16	6	-36*
Nc1cccnc1Oc1ccc(F)cc1	x	-5	52*	0	x	7
O=c1[nH]c(=O)c2[nH]c(=S)n(-c3ccccc3)c2[nH]1	2	1	1	-7	37*	5
O=C(C[C@H]1C=C[C@H](NS(=O)(=O)c2ccc(F)cc2)[C@@H](CO)O1)NCCN1CCCCC1	7	11	0	x	1	1
C[C@@H]1CN([C@@H](C)CO)C(=O)c2cc(NC(=O)CCC(F)(F)F)ccc2O[C@H]1CN(C)Cc1ccc(-c2ccccc2)cc1	-10	-10	0	-2	-1	-4
Cc1nn(-c2ccccc2)cc1/C=N/NC(N)=S	-26	7	-4	x	x	-21*
O=C(N/N=C1\CC2CC=CC12)c1ccccc1Cl (stereo unspecified)	-3	0	3	x	3	22
COCC(=O)Nc1ccc2c(c1)C(=O)N(C)C[C@@H](OC)[C@@H](C)CN(C(=O)c1cnccn1)[C@H](C)CO2	-17	25	-1	-3	-1	3
Cc1ccc(OCc2ccc(C(=O)NN)o2)cc1C	1	1	-1	-1	7	-32*
CNC(=O)C[C@@H]1CC[C@@H]2[C@H](COc3ccc(NC(=O)c4ccc(F)cc4)cc3C(=O)N2C)O1	-4	x	x	x	x	2
CC(=O)OC(C)=O	2	79*	-3	x	0	0
SMILES	PGC1a acetyl inh	S100A4 inh HTS	Casp6 inh	ARNT-TACC3 inh	ERAP1 HTS inh	rRNA inh HTS
O=C1C=C(Nc2ccc(F)cc2)c2ccccc2C1=O	10	1	40*	-1	4	-16
C[C@H](CO)N1C[C@H](C)[C@@H](CN(C)Cc2cccnc2)Oc2cc(C#CC3CCCC3)ccc2S1(=O)=O	-3	-17	-3	13	0	-13
CCn1c(SCc2nc(-c3ccccc3)no2)nnc1-c1cccs1	-14	x	x	6	x	x
CSc1ccc2c(c1)N(CCC1CCCCN1C)c1ccccc1S2 (stereo unspecified)	-6	3	2	58*!	19	x
Cn1c(SCC(=O)N2CCN(S(=O)(=O)c3ccccc3)CC2)nc2ccccc21	0	-4	1	-2	-1	-1
COc1cc(CN2C[C@@H]3N[C@H](C2)C3c2ccc(-c3ccccc3C)cc2)cc(OC)c1 (stereo partly specified)	105*!	-8	4	x	-2	-56
N#C[C@H]1[C@@H](c2ccc(C#Cc3ccccc3F)cc2)[C@@H](CO)N1C(=O)C1CCCCC1	-3	-13	-1	12	4	1
CO[C@@H]1CN(C)C(=O)c2cc(NC(=O)c3ccccc3)ccc2OC[C@H](C)N(CC2CC2)C[C@@H]1C	0	x	x	-2	x	-2
COc1ccc(CC(=O)O/N=C(\N)c2ccc(OC)cc2)cc1	14	-2	-3	-14	-4	-19*
COc1cc(/C=C2\SC(=S)N(C(C(=O)O)c3ccccc3)C2=O)ccc1O (stereo unspecified)	10	-16	-1	5	-2	-36
COC(=O)CC1C(=O)NCCN1C(=O)CSc1nnnn1-c1ccc(Cl)cc1 (stereo unspecified)	3	0	50*	22	1	8
COc1ccc(S(=O)(=O)N(C)C[C@@H]2Oc3c(NC(=O)CCCCCC(=O)Nc4ccccc4N)cccc3C(=O)N([C@H](C)CO)C[C@H]2C)cc1	6	56	0	x	-2	-3
C[C@H]1CN([C@@H](C)CO)S(=O)(=O)c2ccc(C#Cc3ccccc3)cc2O[C@H]1CN(C)C(=O)Nc1ccccc1	-12	2	-1	-9	-2	2
Cc1ccc(C(=O)Nc2c(-c3ccc(Cl)cc3)[nH][nH]c2=O)cc1	9	0	6	x	-4	-4
Cc1cccc2cc(CN(CCCN(C)C)C(=S)NCCc3ccccc3)c(=O)[nH]c12	-9	-2	1	0	0	-17*
